# Tests used:
# [1] = biological target: T1, C-X-C chemokine receptor type 4 (Homo sapiens, UniProt P61073); assay: (§1) Inhibitory activity based on the inhibition of [Ca2+] mobilization induced by human SDF-1alpha stimulation through C-X-C chemokine receptor type 4
# In short: (§2)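 CHO cells transfected with CXCR4 were loaded with Fura-2-AM for 1–2 h and then pretreated with analogue. Recombinant human SDF-1α was added 3 min later. [Ca2+]i rise was measured spectrofluorometrically by a modified Fura-2 method, and IC50 was derived from inhibition of mobilization. Values are the mean of two experiments.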
# [2] = biological target: T1, C-X-C chemokine receptor type 4; assay: as §1; in short: as §2; remark: listed apart in the source
# T1 sequence (P61073 whole entry): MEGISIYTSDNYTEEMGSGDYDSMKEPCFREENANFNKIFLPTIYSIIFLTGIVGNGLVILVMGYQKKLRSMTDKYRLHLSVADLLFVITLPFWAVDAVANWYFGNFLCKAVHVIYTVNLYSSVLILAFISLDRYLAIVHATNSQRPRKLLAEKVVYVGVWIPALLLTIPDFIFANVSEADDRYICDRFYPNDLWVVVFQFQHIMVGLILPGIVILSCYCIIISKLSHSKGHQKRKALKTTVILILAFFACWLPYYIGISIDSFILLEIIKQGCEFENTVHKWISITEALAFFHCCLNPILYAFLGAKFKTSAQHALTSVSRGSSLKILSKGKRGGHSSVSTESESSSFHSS
compound,measurement,setting,value
C[C@H]1/C=C\[C@@H](CCCCN)NC(=O)[C@H](CCCCN)NC(=O)[C@H](CCCNC(=N)N)NC(=O)[C@H](Cc2ccc(O)cc2)NC(=O)[C@@H](NC(=O)[C@H](Cc2c[nH]c3ccccc23)NC(=O)[C@H](CCCNC(=N)N)NC(=O)[C@@H](N)CCCN=C(N)N)CSSC[C@@H](C(=O)N[C@@H](CCCNC(=N)N)C(=O)O)NC(=O)[C@H](CCCNC(N)=O)NC(=O)[C@H](CCCNC(=N)N)NC(=O)[C@H](Cc2ccc(O)cc2)NC1=O,IC50,[1],30 nM
same,IC50,[2],27 nM

# Source: ChEMBL document CHEMBL1135248, “Synthesis and evaluation of pseudopeptide analogues of a specific CXCR4 inhibitor, T140: the insertion of an (E)-alkene dipeptide isostere into the betaII'-turn moiety” (Bioorg Med Chem Lett, 2002)
